Test results taken from ChEMBL document CHEMBL3853360, “Combined Interactions with I1-, I2-Imidazoline Binding Sites and α2-Adrenoceptors To Manage Opioid Addiction” (ACS Med Chem Lett, 2016).

How the values were obtained:
[1] = biological target: T1, Adrenergic receptor alpha-2 (Rattus norvegicus, UniProt P22086+P19328+P22909); assay: Displacement of [3H]-RX 821002 from alpha2-AR in Sprague-Dawley rat brain membranes after 30 mins by liquid scintillation counting; format: cell membranes, Membrane
T1 sequence (P22086 whole entry): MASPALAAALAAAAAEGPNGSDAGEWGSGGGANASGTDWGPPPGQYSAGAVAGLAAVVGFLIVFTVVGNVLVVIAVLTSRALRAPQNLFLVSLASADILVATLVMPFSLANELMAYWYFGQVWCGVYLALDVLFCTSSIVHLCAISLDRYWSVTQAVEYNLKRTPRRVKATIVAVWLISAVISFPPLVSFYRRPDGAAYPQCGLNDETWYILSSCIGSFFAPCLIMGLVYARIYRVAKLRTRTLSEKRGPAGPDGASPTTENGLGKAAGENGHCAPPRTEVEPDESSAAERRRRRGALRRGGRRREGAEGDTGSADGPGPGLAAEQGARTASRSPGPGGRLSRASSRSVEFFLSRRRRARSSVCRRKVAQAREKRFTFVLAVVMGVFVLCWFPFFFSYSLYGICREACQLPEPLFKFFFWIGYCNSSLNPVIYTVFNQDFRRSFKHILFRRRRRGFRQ
T1 sequence (P19328 whole entry): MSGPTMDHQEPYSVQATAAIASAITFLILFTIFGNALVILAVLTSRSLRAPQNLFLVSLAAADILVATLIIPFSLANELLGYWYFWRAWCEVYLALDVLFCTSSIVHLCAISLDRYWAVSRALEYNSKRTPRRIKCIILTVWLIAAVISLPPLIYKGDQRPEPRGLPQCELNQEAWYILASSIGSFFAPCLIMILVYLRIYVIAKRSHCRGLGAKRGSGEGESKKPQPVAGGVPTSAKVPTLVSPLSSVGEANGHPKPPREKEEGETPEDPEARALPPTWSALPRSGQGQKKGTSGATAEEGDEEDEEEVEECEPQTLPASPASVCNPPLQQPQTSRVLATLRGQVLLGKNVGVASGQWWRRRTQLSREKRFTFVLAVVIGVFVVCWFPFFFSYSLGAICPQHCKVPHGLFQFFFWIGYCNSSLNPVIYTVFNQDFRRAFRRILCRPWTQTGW
T1 sequence (P22909 whole entry): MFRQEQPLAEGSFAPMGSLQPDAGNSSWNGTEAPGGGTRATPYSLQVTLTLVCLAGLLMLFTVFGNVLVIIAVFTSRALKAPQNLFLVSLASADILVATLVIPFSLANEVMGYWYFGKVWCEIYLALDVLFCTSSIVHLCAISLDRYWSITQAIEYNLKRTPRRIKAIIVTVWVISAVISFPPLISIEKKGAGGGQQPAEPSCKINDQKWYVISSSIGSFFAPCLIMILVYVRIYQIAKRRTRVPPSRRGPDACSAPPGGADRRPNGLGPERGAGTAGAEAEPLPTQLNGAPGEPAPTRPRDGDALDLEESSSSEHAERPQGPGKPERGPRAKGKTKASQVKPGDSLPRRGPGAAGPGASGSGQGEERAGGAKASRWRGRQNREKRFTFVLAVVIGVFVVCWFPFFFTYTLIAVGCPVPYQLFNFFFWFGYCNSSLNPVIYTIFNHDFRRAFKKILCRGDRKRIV
Outline: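 Radioligand competition binding with pKi determined by displacement. I1 sites: [125I]-p-iodoclonidine on rat kidney membranes. I2 sites: [3H]-2-BFI on rat brain membranes. α2-ARs: [3H]-RX821002 on rat brain membranes.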

[2] = biological target: T2, Alpha-2B adrenergic receptor (Homo sapiens, UniProt P18089); assay: Agonist activity at human alpha2b-AR expressed in CHO cells assessed as rate of acidification after 240 mins by cytosensor microphysiometric analysis; format: cell-based
T2 sequence (P18089 whole entry): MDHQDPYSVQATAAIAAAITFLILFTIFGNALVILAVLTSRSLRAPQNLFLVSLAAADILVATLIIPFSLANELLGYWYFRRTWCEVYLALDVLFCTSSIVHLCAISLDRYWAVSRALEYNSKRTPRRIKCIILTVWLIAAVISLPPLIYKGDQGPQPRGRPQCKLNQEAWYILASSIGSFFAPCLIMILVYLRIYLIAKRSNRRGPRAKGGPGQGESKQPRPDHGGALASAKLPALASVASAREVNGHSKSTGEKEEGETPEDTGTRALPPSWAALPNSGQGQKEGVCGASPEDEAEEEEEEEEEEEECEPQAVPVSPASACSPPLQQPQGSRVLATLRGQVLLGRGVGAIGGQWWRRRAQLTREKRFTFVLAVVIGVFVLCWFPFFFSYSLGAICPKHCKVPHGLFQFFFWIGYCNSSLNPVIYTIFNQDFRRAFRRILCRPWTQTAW
Outline: (§1)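 Functional assay in CHO cells stably expressing a single human α2-AR subtype (α2A, α2B or α2C), read on a Cytosensor microphysiometer. Outputs are pEC50, intrinsic activity and, for antagonism, pKb. Intrinsic activity is expressed as a fraction of the full agonist (−)-noradrenaline, set at 1. Values are mean ± SEM of 3–5 separate experiments.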

[3] = biological target: T3, Alpha-2C adrenergic receptor (Homo sapiens) (UniProt P18825); assay: Agonist activity at human alpha2c-AR expressed in CHO cells assessed as rate of acidification after 240 mins by cytosensor microphysiometric analysis relative to (-)-noradrenaline; format: cell-based; outline: as §1
T3 sequence (whole entry): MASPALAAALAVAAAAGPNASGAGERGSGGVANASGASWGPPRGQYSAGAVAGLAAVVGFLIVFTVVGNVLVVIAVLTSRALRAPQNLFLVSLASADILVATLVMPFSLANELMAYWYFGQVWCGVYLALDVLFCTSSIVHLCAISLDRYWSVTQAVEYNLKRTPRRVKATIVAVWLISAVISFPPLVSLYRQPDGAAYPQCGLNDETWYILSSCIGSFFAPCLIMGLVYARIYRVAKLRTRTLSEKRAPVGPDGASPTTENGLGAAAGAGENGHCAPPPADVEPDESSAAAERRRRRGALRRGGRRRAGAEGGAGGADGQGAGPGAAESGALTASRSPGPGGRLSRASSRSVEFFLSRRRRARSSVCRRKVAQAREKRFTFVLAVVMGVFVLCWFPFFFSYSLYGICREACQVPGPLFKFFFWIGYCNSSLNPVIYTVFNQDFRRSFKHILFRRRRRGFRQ

[4] = Reduction in morphine dependence expression in CD1 mouse assessed as inhibition of naloxone-precipitated jumping at 5 mg/kg, ip administered acutely 15 mins prior to naloxone challenge relative to control; format: functional, organism-based
[5] = Reduction in morphine dependence expression in CD1 mouse assessed as inhibition of naloxone-precipitated rearing frequency at 5 mg/kg, ip administered acutely 15 mins prior to naloxone challenge relative to control; format: functional, organism-based
Mus musculus = assay: Reduction in morphine dependence acquisition in CD1 mouse assessed as inhibition of naloxone-precipitated forepaw tremor frequency at 5 to 10 mg/kg, ip administered 15 mins prior to each morphine challenge relative to control; format: functional
Outline: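 Mice received i.p. test compound (5 or 10 mg/kg) 15 min before each of repeated morphine injections, with vehicle and morphine-only controls. Withdrawal was then precipitated with naloxone. Jumping frequency and somatic signs (rearing, forepaw tremor, teeth chattering; summed frequency) were scored and compared with the morphine group. Data are mean ± SEM of 6–10 animals.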

For Cc1ccccc1NCC1=NCCN1, which pKi [1] is on record?
The pKi was 7.73.

What about the EC50 [2] of the same compound?
Its EC50 is 3.16 µM.

What about the Intrinsic activity [3] of the same compound?
The Intrinsic activity was 0.8.

What about the inhibition [4] of the same compound?
Its inhibition is 96%.

What about the inhibition [5] of the same compound?
The inhibition was 86%.

And the “inhibition (INH)” value (Mus musculus)?
The value was 80%.
